Reference: ChEMBL document CHEMBL1134972, “Discovery of a potent and selective COX-2 inhibitor in the alkoxy lactone series with optimized metabolic profile” (Bioorg Med Chem Lett, 2002)

Key:
[1] = tested on: Rattus norvegicus; assay: Antiinflammatory activity by using Rat paw edema assay; assay type: functional
Outline: (§1)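 Rat in vivo models (paw edema, pyresis, hyperalgesia, adjuvant arthritis), with activity expressed as ED50 in mg/kg.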

[2] = biological target: Prostaglandin G/H synthase 1 (Homo sapiens, UniProt P23219); assay: In vitro inhibitory potency against Prostaglandin G/H synthase 1 in human whole blood assay; assay type: tissue-based
[3] = organism: Rattus norvegicus; assay: Antiinflammatory activity by using Rat adjuvant arthritis assay; assay type: functional; outline: as §1
[4] = organism: Rattus norvegicus; assay: Antiinflammatory activity by using Rat hyperalgesia assay; assay type: functional; outline: as §1
[5] = Cmax in rat; assay type: ADME, organism-based; conditions: in vivo
Outline: (§2)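 Rat pharmacokinetics at a 10 mg/kg dose, reporting half-life, Cmax (μM) and bioavailability (%).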

[6] = organism: Rattus norvegicus; assay: Antiinflammatory activity by using Rat pyresis assay; assay type: functional; outline: as §1
[7] = Half-life in rat; assay type: ADME, organism-based; conditions: in vivo; outline: as §2
[8] = biological target: T1, Prostaglandin G/H synthase 2 (Homo sapiens, UniProt P35354); assay: In vitro inhibitory potency against Prostaglandin G/H synthase 2 in human whole blood assay; assay type: tissue-based
T1 sequence (P35354 whole entry): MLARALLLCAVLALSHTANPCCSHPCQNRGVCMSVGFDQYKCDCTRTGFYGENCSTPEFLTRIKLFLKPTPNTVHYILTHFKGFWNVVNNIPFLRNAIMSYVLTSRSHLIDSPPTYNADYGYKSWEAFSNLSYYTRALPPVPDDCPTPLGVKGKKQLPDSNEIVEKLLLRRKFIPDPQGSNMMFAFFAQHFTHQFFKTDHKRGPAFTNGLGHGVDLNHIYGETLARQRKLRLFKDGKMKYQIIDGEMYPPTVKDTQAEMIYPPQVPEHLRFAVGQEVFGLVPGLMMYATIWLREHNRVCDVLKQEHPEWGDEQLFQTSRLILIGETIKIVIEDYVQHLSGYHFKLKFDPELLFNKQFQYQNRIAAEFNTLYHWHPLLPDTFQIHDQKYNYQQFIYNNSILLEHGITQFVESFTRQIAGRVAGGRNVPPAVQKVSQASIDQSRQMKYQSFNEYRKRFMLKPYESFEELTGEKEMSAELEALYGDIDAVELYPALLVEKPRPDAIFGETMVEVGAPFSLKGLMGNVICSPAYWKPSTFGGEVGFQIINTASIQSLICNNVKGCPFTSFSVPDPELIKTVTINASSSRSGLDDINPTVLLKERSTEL

[9] = Bioavailability in rat; assay type: ADME, organism-based; conditions: in vivo; outline: as §2

Sequence of Prostaglandin G/H synthase 1 (P23219 whole entry): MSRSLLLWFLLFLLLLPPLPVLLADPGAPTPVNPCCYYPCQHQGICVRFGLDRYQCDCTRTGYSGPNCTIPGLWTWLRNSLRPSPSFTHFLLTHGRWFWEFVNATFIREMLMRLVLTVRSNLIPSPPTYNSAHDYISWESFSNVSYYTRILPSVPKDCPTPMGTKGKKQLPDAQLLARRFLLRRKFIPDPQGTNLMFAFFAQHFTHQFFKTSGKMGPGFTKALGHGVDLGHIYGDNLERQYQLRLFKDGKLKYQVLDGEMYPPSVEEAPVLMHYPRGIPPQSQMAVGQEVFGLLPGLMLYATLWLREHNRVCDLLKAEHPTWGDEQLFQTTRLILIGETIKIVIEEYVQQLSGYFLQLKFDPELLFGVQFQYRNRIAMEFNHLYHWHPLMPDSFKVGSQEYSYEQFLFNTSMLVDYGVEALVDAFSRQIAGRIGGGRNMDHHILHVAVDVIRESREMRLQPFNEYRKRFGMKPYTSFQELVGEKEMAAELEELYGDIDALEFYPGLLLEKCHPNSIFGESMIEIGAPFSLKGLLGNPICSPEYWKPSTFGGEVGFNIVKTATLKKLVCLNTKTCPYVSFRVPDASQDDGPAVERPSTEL

| IC50 ([2]; read-out: IC50) [nM] | half-life [7] [h] | IC50 [2] | IC50 [8] [nM] | bioavailability [9] [%] | Compound | ED50 [1] [mg/kg] | ED50 [3] [mg/kg] | ED50 [4] [mg/kg] | Cmax [5] [µM] | ED50 [6] [mg/kg] |
| --- | --- | --- | --- | --- | --- | --- | --- | --- | --- | --- |
|  |  | Not Active |  |  | CC(C)OC1=C(c2ccc(S(C)(=O)=O)cc2)C(C)(CC(F)(F)F)OC1=O (stereo not given) |  |  |  |  |  |
| > 86000 | 2 |  | 400 | 100 | CC[C@]1(C)OC(=O)C(OC(C)C)=C1c1ccc(S(C)(=O)=O)cc1 | 1.2 | 3.3 | 0.7 | 1.7 | 0.7 |
| > 100000 | < 2 |  | 500 |  | CC[C@@]1(C)OC(=O)C(OC(C)C)=C1c1ccc(S(C)(=O)=O)cc1 (single isomer, unassigned) | 4.5 |  |  |  | 4.9 |

Further lines, the compound ahead of its results:

| Compound | IC50 ([2]; read-out: IC50) [nM] | half-life [7] [h] | IC50 [2] | IC50 [8] [nM] | bioavailability [9] [%] | ED50 [1] [mg/kg] | ED50 [3] [mg/kg] | ED50 [4] [mg/kg] | Cmax [5] [µM] | ED50 [6] [mg/kg] |
| --- | --- | --- | --- | --- | --- | --- | --- | --- | --- | --- |
| CC(C)OC1=C(c2ccc(S(C)(=O)=O)cc2)C(C)(C)OC1=O | > 100000 | 7.1 |  |  |  | 0.8 | 0.3 | 0.8 | 15 | 0.3 |
| COc1ccc2c(c1)c(CC(=O)O)c(C)n2C(=O)c1ccc(Cl)cc1 [INDOMETHACIN] |  |  |  |  |  | 2 | 0.2 | 1.4 |  | 1 |
| CS(=O)(=O)c1ccc(C2=C(c3ccccc3)C(=O)OC2)cc1 [ROFECOXIB] |  |  |  |  |  | 1.5 | 0.8 | 1 |  | 0.2 |
